According to article PMC8114154 (Journal of Applied Glycoscience, 2019):

Columns and labels:
AsojAgdL = assay: glucose release; format: biochemical, Aspergillus sojae; details: 20 mM MES pH 6.0, 40 °C, 60 min
Outline: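 Recombinant enzyme expressed in A. nidulans, purified by His-Trap affinity then Superdex 200 gel filtration. Incubated with substrates at various concentrations for 60 min at 40 °C. Stopped with 10 % oxalic acid and 10 min boiling. Released glucose quantified by glucose assay kit. Km from nonlinear-regression Michaelis–Menten fit of initial velocities over the low-concentration range only.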

AnigAgdA = target: T1, AnigAgdA (Aspergillus niger, UniProt P56526); assay: glucose release, fit of v = Vmax[S]/; format: biochemical; details: 20 mM acetate pH 4.0, 40 °C, 60 min; substrate inhibition
T1 sequence (P56526 26-985): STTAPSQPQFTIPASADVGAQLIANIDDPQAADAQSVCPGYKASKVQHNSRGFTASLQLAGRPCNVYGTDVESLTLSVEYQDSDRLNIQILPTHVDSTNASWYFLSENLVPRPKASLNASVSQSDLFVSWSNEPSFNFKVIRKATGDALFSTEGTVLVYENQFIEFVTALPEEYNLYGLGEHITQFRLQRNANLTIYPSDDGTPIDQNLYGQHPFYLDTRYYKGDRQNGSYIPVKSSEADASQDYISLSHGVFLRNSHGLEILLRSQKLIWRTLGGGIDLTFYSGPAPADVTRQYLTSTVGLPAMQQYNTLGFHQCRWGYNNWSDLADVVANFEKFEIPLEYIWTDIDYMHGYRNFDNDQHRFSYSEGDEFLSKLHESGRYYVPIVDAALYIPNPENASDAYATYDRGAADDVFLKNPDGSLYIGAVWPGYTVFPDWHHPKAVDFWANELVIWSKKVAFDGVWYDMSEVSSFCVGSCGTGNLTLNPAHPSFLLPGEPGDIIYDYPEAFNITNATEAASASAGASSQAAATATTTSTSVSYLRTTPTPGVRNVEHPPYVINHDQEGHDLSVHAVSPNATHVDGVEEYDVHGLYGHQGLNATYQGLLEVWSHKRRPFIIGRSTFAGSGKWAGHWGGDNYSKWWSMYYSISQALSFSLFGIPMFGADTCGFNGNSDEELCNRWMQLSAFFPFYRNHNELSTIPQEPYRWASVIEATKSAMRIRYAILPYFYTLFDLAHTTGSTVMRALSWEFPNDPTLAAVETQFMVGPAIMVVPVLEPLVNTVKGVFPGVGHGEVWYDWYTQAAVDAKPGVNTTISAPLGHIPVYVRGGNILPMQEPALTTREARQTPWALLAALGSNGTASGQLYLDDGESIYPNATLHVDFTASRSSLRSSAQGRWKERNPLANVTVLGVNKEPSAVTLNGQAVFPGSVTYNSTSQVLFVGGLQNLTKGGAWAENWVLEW

[1] = low substrate range only (substrate inhibition)

| Compound | Km (AsojAgdL) | Ki (AnigAgdA) | Km (AsojAgdL; [1]) |
| --- | --- | --- | --- |
| OC[C@H]1O[C@H](OC[C@H]2O[C@H](OC[C@H]3O[C@H](OC[C@H]4O[C@H](OC[C@H]5O[C@H](OC[C@H]6OC(O)[C@H](O)[C@@H](O)[C@@H]6O)[C@H](O)[C@@H](O)[C@@H]5O)[C@H](O)[C@@H](O)[C@@H]4O)[C@H](O)[C@@H](O)[C@@H]3O)[C@H](O)[C@@H](O)[C@@H]2O)[C@H](O)[C@@H](O)[C@@H]1O (stereo partly shown) [Isomaltohexaose] | 1100 ± 200 µM | – | – |
| OC[C@H]1O[C@H](OC[C@H]2O[C@H](OC[C@H]3O[C@H](OC[C@H]4O[C@H](OC[C@H]5OC(O)[C@H](O)[C@@H](O)[C@@H]5O)[C@H](O)[C@@H](O)[C@@H]4O)[C@H](O)[C@@H](O)[C@@H]3O)[C@H](O)[C@@H](O)[C@@H]2O)[C@H](O)[C@@H](O)[C@@H]1O (stereo partly shown) [Isomaltopentaose] | 900 ± 100 µM | – | – |
| OC[C@H]1O[C@H](OC[C@H]2OC(O)[C@H](O)[C@@H](O)[C@@H]2O)[C@H](O)[C@@H](O)[C@@H]1O (stereo partly shown) [Isomaltose] | 2000 ± 300 µM | – | – |
| OC[C@H]1O[C@H](OC[C@H]2O[C@H](OC[C@H]3O[C@H](OC[C@H]4OC(O)[C@H](O)[C@@H](O)[C@@H]4O)[C@H](O)[C@@H](O)[C@@H]3O)[C@H](O)[C@@H](O)[C@@H]2O)[C@H](O)[C@@H](O)[C@@H]1O (stereo partly shown) [Isomaltotetraose] | 2400 ± 800 µM | – | – |
| OC[C@H]1O[C@H](OC[C@H]2O[C@H](OC[C@H]3OC(O)[C@H](O)[C@@H](O)[C@@H]3O)[C@H](O)[C@@H](O)[C@@H]2O)[C@H](O)[C@@H](O)[C@@H]1O (stereo partly shown) [Isomaltotriose] | 500 ± 100 µM | – | – |

Further lines, results first:

| Km (AsojAgdL) | Ki (AnigAgdA) | Km (AsojAgdL; [1]) | Compound |
| --- | --- | --- | --- |
| 2100 ± 300 µM | – | – | OC[C@H]1O[C@H](O[C@H]2C(O)O[C@H](CO)[C@@H](O)[C@@H]2O)[C@H](O)[C@@H](O)[C@@H]1O (stereo partly shown) [Kojibiose] |
| – | 30.8 ± 7.0 mM | 900 ± 100 µM | OC[C@H]1O[C@H](O[C@H]2[C@H](O)[C@@H](O)[C@@H](O[C@H]3[C@H](O)[C@@H](O)[C@@H](O[C@H]4[C@H](O)[C@@H](O)[C@@H](O[C@H]5[C@H](O)[C@@H](O)[C@@H](O[C@H]6[C@H](O)[C@@H](O)C(O)O[C@@H]6CO)O[C@@H]5CO)O[C@@H]4CO)O[C@@H]3CO)O[C@@H]2CO)[C@H](O)[C@@H](O)[C@@H]1O (stereo partly shown) [Maltohexaose] |
| – | 19.6 ± 2.2 mM | 900 ± 100 µM | OC[C@H]1O[C@H](O[C@H]2[C@H](O)[C@@H](O)[C@@H](O[C@H]3[C@H](O)[C@@H](O)[C@@H](O[C@H]4[C@H](O)[C@@H](O)[C@@H](O[C@H]5[C@H](O)[C@@H](O)C(O)O[C@@H]5CO)O[C@@H]4CO)O[C@@H]3CO)O[C@@H]2CO)[C@H](O)[C@@H](O)[C@@H]1O (stereo partly shown) [Maltopentaose] |
| 2200 ± 300 µM | 12.0 ± 3.6 mM | – | OC[C@H]1O[C@H](O[C@H]2[C@H](O)[C@@H](O)C(O)O[C@@H]2CO)[C@H](O)[C@@H](O)[C@@H]1O (stereo partly shown) [Maltose] |
| – | – | 1600 ± 100 µM | OC[C@H]1O[C@H](O[C@H]2[C@H](O)[C@@H](O)[C@@H](O[C@H]3[C@H](O)[C@@H](O)[C@@H](O[C@H]4[C@H](O)[C@@H](O)C(O)O[C@@H]4CO)O[C@@H]3CO)O[C@@H]2CO)[C@H](O)[C@@H](O)[C@@H]1O (stereo partly shown) [Maltotetraose] |
| – | 3.8 ± 0.7 mM | 2000 µM | OC[C@H]1O[C@H](O[C@H]2[C@H](O)[C@@H](O)[C@@H](O[C@H]3[C@H](O)[C@@H](O)C(O)O[C@@H]3CO)O[C@@H]2CO)[C@H](O)[C@@H](O)[C@@H]1O (stereo partly shown) [Maltotriose] |
| 2500 ± 400 µM | – | – | OC[C@H]1O[C@H](O[C@H]2[C@H](O)[C@@H](CO)OC(O)[C@@H]2O)[C@H](O)[C@@H](O)[C@@H]1O (stereo partly shown) [Nigerose] |
